High-throughput results from PubChem.
PGC1a acetyl inh = PGC1a acetylation modulation, inhibitor mode. actives 0.17% (n = 350,000). AID 651687. U2OS PGC1a acetylation, AlphaScreen anti-acetyl-lysine; with virally co-expressed GCN5 acetyltransferase. inhibition, % at 15.6 µM;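 active = every replicate shows inhibition of at least 40%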;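 note: 0% = neutral control wells and 100% = positive control wells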
miR122 inh = blocks miR-122 activity in Huh7 sensor cells | activation (reporter increase), % at 12.5 µM | actives 0.3% (n = 340,000) | Huh7 miR-122 Renilla luciferase sensor, 48 h; neutral wells = 0, positive control = 100;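 active = mean replicate activation score at least 90 and every replicate individually at or above 90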;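 note: higher luciferase means less miR-122 activity so hits act as miR-122 inhibitors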
CAL PDZ FP-1 = inhibitors of human CAL PDZ peptide binding. purified CAL PDZ, TMR-peptide fluorescence polarization, 1 h. inhibition, % at 20 µM. actives 0.02% (n = 330,000). AID 504414;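 active = highest replicate inhibition of at least 40%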;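 note: plate controls were DMSO neutral control wells for no effect and unlabeled competitor peptide control wells for full effect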
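Material: tagged CAL PDZ domain; buffer or medium: 25 mM sodium phosphate pH 7.4, 150 mM NaCl, TCEP, IgG, Thesit; compound dosing: single point, 20 µM; schedule: 1 h incubation at room temperature before polarization reading; measured by: FP readout, S and P plane fluorescence; read-out basis: percent inhibition from loss of millipolarization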
ARNT TACC3 PPI = disruptors of human ARNT/TACC3 interaction. Q9Y6A5. AlphaScreen His-ARNT PAS-B/GST-TACC3 binding, luminescence; TACC3 fragment carries E629A point mutation. inhibition, % at 9.99 µM. actives 0.66% (n = 390,000);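 active = mean inhibition of replicates at least 50% and at least half of replicates each reaching 50%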;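 note: 0% = complete ARNT plus TACC3 wells and 100% = ARNT alone without TACC3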
F508del corr = correctors of CFTR F508del function in bronchial epithelial cells | CFBE cells, YFP halide quenching; stimulated with forskolin plus potentiator P3; % fluorescence drop versus neutral controls | activity (quench increase), % at 7.58 µM | actives 0.36% (n = 350,000);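 active = mean added fluorescence quench of at least 8% versus neutral control, with both replicates also reaching 8%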;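 note: cells transiently co-express mutant CFTR-F508del with the halide-sensitive YFP; corrector assay measuring rescue of mutant channel to the surface after 24 h compound exposure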
CAL PDZ FP-2 = CAL PDZ (human) peptide binding inhibition; purified CAL PDZ, TMR-peptide fluorescence polarization, 1 h; inhibition, % at 24.9 µM; actives 0.92% (n = 300,000); AID 602252;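 active = mean inhibition of at least 30% with at least half of replicates also reaching 30%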;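 note: 0% = DMSO neutral control and 100% = excess unlabeled competitor peptide PRC23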
* hit, by the source's call; / = no result given; [ ] = another dose, or the depositor's remark. A selection: hits, their analogues and other compounds. The true share with any hit is near 1.7%.

SMILES	PGC1a acetyl inh	miR122 inh	CAL PDZ FP-1	ARNT TACC3 PPI	F508del corr	CAL PDZ FP-2
COc1ccc(-c2c(NC(C)=O)n(C)c3ccccc3c2=O)cc1	/	1	17	-54	/	45*
COc1ccc(OC)c(NC(=O)N2CCCC(C)C2)c1 (stereo unspecified)	/	/	1	3	-1	-4
O=C(Nc1cccnc1)c1cccc(S(=O)(=O)N2CCc3ccccc32)c1	-1	/	-3	0	-2	73*
C[C@@H]1CN([C@@H](C)CO)C(=O)c2cc(NC(=O)Nc3cccc4ccccc34)ccc2O[C@@H](C)CCCCO[C@@H]1CN(C)S(=O)(=O)c1ccccc1	-21	5[16.7 µM]	/	-33	5	/
C[C@@H]1CN([C@H](C)CO)C(=O)c2cc(NS(=O)(=O)c3cn(C)cn3)ccc2O[C@@H]1CN(C)C(=O)Nc1ccccc1	-4	-2[16.7 µM]	/	-9	-2	/
N/C(=N\OS(=O)(=O)c1ccc2ccccc2c1)c1ccccn1	/	/	0	59*	0	-2
O=C(Nc1cccc(Cl)c1)N1CCN(C/C=C/c2ccccc2)CC1	/	/	-2	10	/	48*
CC1Cc2ccccc2N1C(=O)COC(=O)c1cccc(Br)c1 (stereo unspecified)	4	-2	-2	0	3	182*
CN(CCO)c1nc(N)c2c(N)nc3c(c2c1C#N)CC(=O)N3Cc1cccs1	/	-3	0	1	-7	123*
COCCNS(=O)(=O)c1ccc2c3c(cccc13)C(=O)N2C	-20	33	-1	1	1	4
COc1c(S(=O)(=O)NCCN2CCOCC2)ccc(Cl)c1Cl	1	4	0	-5	/	-5
Cc1nc(N2CCOCC2)c2cc(-c3ccccc3)sc2n1	/	/	-2	-5	/	-6
CCN1CCN(c2ncc(C(=O)Nc3cc(Cl)ccc3OC)c3ccccc23)CC1	93*	7	-2	/	/	-4
O=C(Cc1ccccn1)NCC[C@H]1CC[C@H](NC(=O)Nc2ccc(C(F)(F)F)cc2)[C@H](CO)O1	48*	/	/	10	22*	/
Cc1noc(C)c1NC(=O)N(C)C[C@H]1OCCCC[C@H](C)Oc2ccc(NC(=O)NC(C)C)cc2C(=O)N([C@H](C)CO)C[C@@H]1C	-2	6[16.7 µM]	/	3	-3	/
CC(C)(C)NC(=O)C1CC1(c1ccccc1)c1ccccc1 (stereo unspecified)	6	/	/	-23	-3	46*
O=C(Nc1ccccc1)N1C[C@H]2[C@@H](c3ccccc31)[C@H](CO)N2Cc1ccccc1	-2	0[16.7 µM]	/	-6	-2	/
CC=Cc1ccc2n(c1=O)C[C@@H]1[C@@H](CO)[C@H](C(=O)NC3CCC3)N(CCC)[C@H]21 (mixture of isomers)	4	/	/	/	1	/
O=C1C(c2ccccc2)CN1Cc1ccccc1 (stereo unspecified)	/	/	/	/	2	/
CCc1ccc(C(=O)CSc2nnc(C3CC3)n2C2CC2)cc1	/	/	-1	-5	0	-7
COc1cc(NC(C)CCCN)c2ncccc2c1 (stereo unspecified)	12	2	1	36*	2	0
Cc1cc(C)n(S(=O)(=O)c2ccc(F)cc2)n1	1	0	1	-7	-4	-5
Cc1ccc(C(=O)NCCc2ccccc2)cc1N1CCCC1=O	-9	-3	-2	8	/	-1
O=C(Nc1ccc(Cl)cc1)N[C@H]1CC[C@@H](CCn2cc(Cc3ccccc3)nn2)O[C@@H]1CO	5	/	/	-9	1	/
Nc1ccc(Nc2nc(-c3cc4ccccc4oc3=O)cs2)cc1	8	-3	0	-3	-2	48*
COc1ccc(S(=O)(=O)N(C)C[C@H]2Oc3ccc(NC(=O)Nc4ccc(C(F)(F)F)cc4)cc3C(=O)N([C@@H](C)CO)C[C@H]2C)cc1	3	111*[16.7 µM]	/	7	2	/
CCCCNC(=O)COC(=O)c1ccc(NS(=O)(=O)c2ccc3c(c2)OCCO3)cc1	7	2	-1	-7	/	-2
